{"data": "Measured values from different studies", "organism": "Mycobacterium tuberculosis", "effect on": "microbial growth", "note": "Lines come from different studies, so protocols differ."}
{"SMILES": "CCOC(=O)C1=C(C)NC(=O)NC1c1ccc([N+](=O)[O-])o1 (centres unmarked)", "method": "resazurin", "strain": "H37RV", "endpoint": "MIC", "result": "20.1 µM"}
{"SMILES": "CSCOc1ccc2nc3ccc(=O)cc-3oc2c1", "time": "7 days", "endpoint": "MIC90", "result": "47 µM"}
{"SMILES": "O=C(O)c1cn(C2CC2)c2cc(N3CCNCC3)c(F)cc2c1=O", "strain": "ATCC25177 H37RA", "time": "14 days", "endpoint": "MIC", "result": "16 µg/mL"}
{"SMILES": "CC[C@@H](CO)NCCN[C@@H](CC)CO", "method": "resazurin", "strain": "H37RV", "endpoint": "MIC", "result": "7.64 µM"}
{"SMILES": "CN[C@@H]1[C@H](O)[C@H](NC)[C@H]2O[C@@]3(O)C(=O)C[C@@H](C)O[C@H]3O[C@@H]2[C@H]1O", "method": "broth dilution", "strain": "H37RV", "time": "7 days", "endpoint": "MIC", "result": "100 µg/mL"}
{"SMILES": "CCOC(=O)C1=C(C)NC(=NNS(=O)(=O)c2ccccc2)NC1c1cn(-c2ccccc2)nc1-c1ccccc1 (centres unmarked)", "method": "resazurin", "strain": "H37RV", "endpoint": "MIC", "result": "44.6 to 45.8 µM"}
{"SMILES": "NNC(=O)c1ccncc1", "method": "resazurin", "strain": "H37RV", "tested at": "0.212 µM", "endpoint": "inhibition", "result": "44%"}
{"SMILES": "COc1c(N2CC3CCCN(C(=O)OCc4ccc([N+](=O)[O-])cc4)C3C2)c(F)cc2c(=O)c(C(=O)O)cn(C3CC3)c12 (centres unmarked)", "strain": "H37RV", "endpoint": "MIC", "result": "> 8 µM"}
{"SMILES": "CC(C)/N=c1\\cc2n(-c3ccc(Cl)cc3)c3ccccc3nc-2cc1Nc1ccc(Cl)cc1", "time": "7 days", "endpoint": "MIC90", "result": "0.39 µM"}
{"SMILES": "O=C1c2ccccc2NC(c2cc([N+](=O)[O-])ccc2O)N1/N=C/c1cc([N+](=O)[O-])ccc1O (centres unmarked)", "strain": "ATCC25177 H37RA", "time": "14 days", "endpoint": "MIC", "result": "64 µg/mL"}
{"SMILES": "CC(=O)OCOc1ccc2nc3ccc(=O)cc-3oc2c1", "time": "7 days", "endpoint": "MIC90", "result": "34 µM"}
{"SMILES": "COc1c(N2CC3CCCNC3C2)c(F)cc2c(=O)c(C(=O)OCc3cnc([N+](=O)[O-])s3)cn(C3CC3)c12 (centres unmarked)", "strain": "H37RV", "endpoint": "MIC", "result": "0.25 µM"}
{"SMILES": "CCOC(=O)C1=C(C)NC(=S)NC1c1cn(-c2ccccc2)nc1-c1ccccc1 (centres unmarked)", "method": "resazurin", "strain": "H37RV", "endpoint": "MIC", "result": "59.7 µM"}
{"SMILES": "CCCCOc1ccc2nc3ccc(=O)cc-3oc2c1", "time": "7 days", "endpoint": "MIC90", "result": "≤ 10 µM"}
